The text below walks through data of ChEMBL document CHEMBL1806401, “Highly improved metabolic stability and pharmacokinetics of indium-111-DOTA-gastrin conjugates for targeting of the gastrin receptor” (J Med Chem, 2011).

The target in experiment [1] is T1, Cholecystokinin receptor type A (Homo sapiens, UniProt P32238).
T1 sequence (P32238 whole entry): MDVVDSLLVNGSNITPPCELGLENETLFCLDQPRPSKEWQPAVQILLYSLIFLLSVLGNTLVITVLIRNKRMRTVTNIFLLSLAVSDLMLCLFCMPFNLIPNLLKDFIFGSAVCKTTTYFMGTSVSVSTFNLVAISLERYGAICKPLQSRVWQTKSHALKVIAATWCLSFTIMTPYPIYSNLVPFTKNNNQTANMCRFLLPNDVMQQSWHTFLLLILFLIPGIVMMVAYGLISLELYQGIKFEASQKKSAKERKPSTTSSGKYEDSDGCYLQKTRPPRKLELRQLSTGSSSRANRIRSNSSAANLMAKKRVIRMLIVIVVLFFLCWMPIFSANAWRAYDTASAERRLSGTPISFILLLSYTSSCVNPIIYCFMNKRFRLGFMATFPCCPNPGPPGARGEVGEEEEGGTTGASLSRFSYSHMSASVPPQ
Description: Displacement of [125I]CCK from CCK1 receptor isolated from human tumor tissues. The method, boiled down:
(§1)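 Surgically resected human tumor tissues expressing CCK-1 or gastrin receptors; 125I-CCK incubation medium with increasing amounts of competitor added to generate competitive inhibition curves.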

In experiment [2] the target is T2, Gastrin/cholecystokinin type B receptor (Homo sapiens, UniProt P32239).
T2 sequence (P32239 whole entry): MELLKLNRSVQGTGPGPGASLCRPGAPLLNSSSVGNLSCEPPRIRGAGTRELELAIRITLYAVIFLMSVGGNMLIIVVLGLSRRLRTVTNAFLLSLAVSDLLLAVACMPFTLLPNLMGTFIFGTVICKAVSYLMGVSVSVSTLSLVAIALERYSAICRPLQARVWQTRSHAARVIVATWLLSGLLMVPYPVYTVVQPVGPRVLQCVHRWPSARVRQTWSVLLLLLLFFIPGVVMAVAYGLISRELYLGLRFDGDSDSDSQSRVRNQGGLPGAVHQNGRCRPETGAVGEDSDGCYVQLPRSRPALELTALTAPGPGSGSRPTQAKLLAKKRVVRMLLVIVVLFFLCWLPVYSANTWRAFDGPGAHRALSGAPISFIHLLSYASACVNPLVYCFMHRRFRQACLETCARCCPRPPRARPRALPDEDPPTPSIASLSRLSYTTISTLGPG
Description: Displacement of [125I]CCK from gastrin receptor isolated from human tumor tissues. The method, boiled down:
as §1
Background: Loss of bound radioactivity is the signal in a displacement assay; it reports binding, not function.

Experiment [3] addresses T3, Gastrin/cholecystokinin type B receptor (Rattus norvegicus, UniProt P30553).
T3 sequence (P30553 whole entry): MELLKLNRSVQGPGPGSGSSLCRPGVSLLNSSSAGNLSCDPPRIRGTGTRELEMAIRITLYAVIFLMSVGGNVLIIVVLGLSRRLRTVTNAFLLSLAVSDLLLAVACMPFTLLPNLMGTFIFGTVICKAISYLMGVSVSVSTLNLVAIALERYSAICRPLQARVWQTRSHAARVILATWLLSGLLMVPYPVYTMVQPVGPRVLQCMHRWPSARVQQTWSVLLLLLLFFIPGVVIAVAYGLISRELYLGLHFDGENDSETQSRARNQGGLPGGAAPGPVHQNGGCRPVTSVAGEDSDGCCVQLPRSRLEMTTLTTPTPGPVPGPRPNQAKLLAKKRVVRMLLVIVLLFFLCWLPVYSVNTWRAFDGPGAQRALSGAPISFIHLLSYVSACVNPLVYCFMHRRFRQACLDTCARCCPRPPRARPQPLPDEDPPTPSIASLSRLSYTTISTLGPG
In words: Agonist activity at gastrin receptor in rat AR4-2J cells assessed as intracellular calcium mobilization by fluorescence assay. The format is functional, cell-based. The method, boiled down:
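AR4-2J cells seeded 50 000/well, cultured 1 day at 37 C, 5% CO2, then loaded with Ca dye in HBSS/20 mM HEPES with 2.5 mM probenecid for 1 h at 37 C. Peptides added as 1:3 serial dilutions in HBSS/HEPES/0.1% BSA/0.05% pluronic acid, diluted 1:6 on addition. Fluorescence (ex 485/em 525 nm) read 4 min at room temperature; Fmax with ionomycin; EC50 from four-parameter fit.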
Background: Calcium assays in cells follow changes in intracellular calcium, usually with a dye or a luminescent sensor.

What is called IC50 is the point on the concentration scale where inhibition reaches its midpoint. A higher IC50 goes with a need for much substance. What is called EC50 is the concentration giving half of the maximal effect.

Peptide text beside a SMILES is read from it.

For the compound `CSCC[C@H](NC(=O)[C@H](Cc1c[nH]c2ccccc12)NC(=O)CNC(=O)[C@H](Cc1ccc(O)cc1)NC(=O)[C@H](C)NC(=O)[C@@H](CO)NC(=O)[C@@H](CO)NC(=O)[C@@H](CO)NC(=O)CN1CCN(CC(=O)O)CCN(CC(=O)O)CCN(CC(=O)O)CC1)C(=O)N[C@@H](CC(=O)O)C(=O)N[C@@H](Cc1ccccc1)C(N)=O`, the IC50 in experiment [1] is greater than 700 nM; in experiment [2] it was 0.6 nM.

With `CSCC[C@H](NC(=O)[C@H](Cc1c[nH]c2ccccc12)NC(=O)CNC(=O)[C@H](Cc1ccc(O)cc1)NC(=O)[C@H](C)NC(=O)[C@@H](CCC(N)=O)NC(=O)[C@@H](CCC(N)=O)NC(=O)CN1CCN(CC(=O)O)CCN(CC(=O)O)CCN(CC(=O)O)CC1)C(=O)N[C@@H](CC(=O)O)C(=O)N[C@@H](Cc1ccccc1)C(N)=O`, the values for the IC50 in experiment [1] and in experiment [2] were greater than 700 nM and 0.8 nM, respectively.

On to `CCCC[C@H](NC(=O)[C@H](Cc1c[nH]c2ccccc12)NC(=O)CNC(=O)[C@H](Cc1ccc(O)cc1)NC(=O)[C@H](C)NC(=O)[C@@H](CCC(N)=O)NC(=O)[C@@H](CCC(N)=O)NC(=O)[C@@H](CCC(N)=O)NC(=O)CN1CCN(CC(=O)O)CCN(CC(=O)O)CCN(CC(=O)O)CC1)C(=O)N[C@@H](CC(=O)O)C(=O)N[C@@H](Cc1ccccc1)C(N)=O`, for which the IC50 in experiment [1] was greater than 700 nM; in experiment [2], 1.6 nM.

As for `CSCC[C@H](NC(=O)[C@H](Cc1c[nH]c2ccccc12)NC(=O)CNC(=O)[C@H](Cc1ccc(O)cc1)NC(=O)[C@H](C)NC(=O)[C@@H](CCC(N)=O)NC(=O)[C@@H](CCC(N)=O)NC(=O)[C@@H](CCC(N)=O)NC(=O)[C@@H](CCC(N)=O)NC(=O)CN1CCN(CC(=O)O)CCN(CC(=O)O)CCN(CC(=O)O)CC1)C(=O)N[C@@H](CC(=O)O)C(=O)N[C@@H](Cc1ccccc1)C(N)=O`, the IC50 was greater than 700 nM in experiment [1] and 2.4 nM in experiment [2].

As to `CSCC[C@H](NC(=O)[C@H](Cc1c[nH]c2ccccc12)NC(=O)CNC(=O)[C@H](Cc1ccc(O)cc1)NC(=O)[C@H](C)NC(=O)[C@H](CCC(=O)O)NC(=O)[C@H](CCC(=O)O)NC(=O)[C@H](CCC(=O)O)NC(=O)[C@H](CCC(=O)O)NC(=O)[C@H](CCC(=O)O)NC(=O)[C@H](CCC(=O)O)NC(=O)CN1CCN(CC(=O)O)CCN(CC(=O)O)CCN(CC(=O)O)CC1)C(=O)N[C@@H](CC(=O)O)C(=O)N[C@@H](Cc1ccccc1)C(N)=O`, the IC50 in experiment [1] was greater than 700 nM; in experiment [2] it was 0.7 nM.

With `CSCC[C@H](NC(=O)[C@H](Cc1c[nH]c2ccccc12)NC(=O)CNC(=O)[C@H](Cc1ccc(O)cc1)NC(=O)[C@H](C)NC(=O)[C@@H](CO)NC(=O)[C@@H](CO)NC(=O)CN1CCN(CC(=O)O)CCN(CC(=O)O)CCN(CC(=O)O)CC1)C(=O)N[C@@H](CC(=O)O)C(=O)N[C@@H](Cc1ccccc1)C(N)=O`, the results for the IC50 in experiment [1] and in experiment [2] were greater than 700 nM and 0.9 nM, respectively.

Regarding `CSCC[C@H](NC(=O)[C@H](Cc1c[nH]c2ccccc12)NC(=O)CNC(=O)[C@H](Cc1ccc(O)cc1)NC(=O)[C@H](C)NC(=O)[C@@H](CCC(N)=O)NC(=O)[C@@H](CCC(N)=O)NC(=O)[C@@H](CCC(N)=O)NC(=O)CN1CCN(CC(=O)O)CCN(CC(=O)O)CCN(CC(=O)O)CC1)C(=O)N[C@@H](CC(=O)O)C(=O)N[C@@H](Cc1ccccc1)C(N)=O` (HELM PEPTIDE1{[O=C(O)CN1CCN(CC(=O)O)CCN(CC(=O)[*:2])CCN(CC(=O)O)CC1].[dQ].[dQ].[dQ].A.Y.G.W.M.D.F.[am]}$$$$V2.0), the EC50 in experiment [3] was 0.27 nM. For the same compound, the IC50 was greater than 700 nM in experiment [1] and 3.6 nM in experiment [2].

`CSCC[C@H](NC(=O)[C@H](Cc1c[nH]c2ccccc12)NC(=O)CNC(=O)[C@H](Cc1ccc(O)cc1)NC(=O)[C@H](C)NC(=O)[C@@H](CCC(N)=O)NC(=O)[C@@H](CCC(N)=O)NC(=O)[C@@H](CCC(N)=O)NC(=O)[C@@H](CCC(N)=O)NC(=O)[C@@H](CCC(N)=O)NC(=O)[C@@H](CCC(N)=O)NC(=O)CN1CCN(CC(=O)O)CCN(CC(=O)O)CCN(CC(=O)O)CC1)C(=O)N[C@@H](CC(=O)O)C(=O)N[C@@H](Cc1ccccc1)C(N)=O` (HELM PEPTIDE1{[O=C(O)CN1CCN(CC(=O)O)CCN(CC(=O)[*:2])CCN(CC(=O)O)CC1].[dQ].[dQ].[dQ].[dQ].[dQ].[dQ].A.Y.G.W.M.D.F.[am]}$$$$V2.0): in experiment [3], the EC50 was determined as 0.41 nM. Further, the concentration for half-maximal inhibition (IC50) was greater than 700 nM in experiment [1] and 2.4 nM in experiment [2].
